Paper PMC3403534 (Journal of Biomolecular Screening, 2009)
pIC50: −log10 of the molar value. Read-outs that look alike come from different tables or passages of the source.

Key:
TNAP [1] = molecular target: T1, TNAP (Homo sapiens, UniProt P05186); experiment: Colorimetric TNAP assay, pNPP substrate, absorbance at 405 nm; type: biochemical; details: colorimetric assays, 1 M DEA, compared with luminescent assay
T1 sequence (P05186 18-501 limits assumed): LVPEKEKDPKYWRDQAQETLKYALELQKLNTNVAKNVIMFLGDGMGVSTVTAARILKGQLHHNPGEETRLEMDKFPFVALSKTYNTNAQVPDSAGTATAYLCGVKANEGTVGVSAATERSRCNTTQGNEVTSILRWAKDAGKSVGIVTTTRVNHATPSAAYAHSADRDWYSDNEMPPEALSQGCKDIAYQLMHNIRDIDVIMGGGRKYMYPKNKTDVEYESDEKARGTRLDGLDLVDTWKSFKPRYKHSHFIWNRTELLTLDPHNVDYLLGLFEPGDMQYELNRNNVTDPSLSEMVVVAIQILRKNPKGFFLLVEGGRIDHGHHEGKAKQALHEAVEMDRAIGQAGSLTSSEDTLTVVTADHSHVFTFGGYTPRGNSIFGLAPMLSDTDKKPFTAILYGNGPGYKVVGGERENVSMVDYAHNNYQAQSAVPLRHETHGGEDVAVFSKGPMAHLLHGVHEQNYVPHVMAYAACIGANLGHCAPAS

PLAP = PLAP (Homo sapiens, UniProt P05187); experiment: Luminescent PLAP selectivity assay; type: biochemical; details: read-out: SDCCG panel IC50 PLAP, 85 µM CDP-star
How it was run: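 Run as an analogue of the luminescent TNAP assay: CDP-star held at the PLAP Km. The TNAP version used 100 mM DEA-HCl pH 9.8, 1 mM MgCl2 and 20 uM ZnCl2, with luminescence read after 30 min at room temperature. Percent inhibition was computed against negative and positive control wells. Dose-response data were fitted to the Hill equation for IC50, excluding nephelometrically precipitating concentrations.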

TNAP [2] = molecular target: T1, TNAP; details: ref Fishman and Sie, 1971; Van Belle, 1976; Farley et al., 1980; cited from earlier work
TNAP [3] = molecular target: T1, TNAP; experiment: Luminescent TNAP assay with CDP-star substrate; type: biochemical
IAP = molecular target: T2, IAP (Homo sapiens, UniProt P09923); experiment: Luminescent IAP selectivity assay; type: biochemical; details: read-out: SDCCG panel IC50 IAP, […] CDP-star
T2 sequence (P09923 20-503 limits assumed): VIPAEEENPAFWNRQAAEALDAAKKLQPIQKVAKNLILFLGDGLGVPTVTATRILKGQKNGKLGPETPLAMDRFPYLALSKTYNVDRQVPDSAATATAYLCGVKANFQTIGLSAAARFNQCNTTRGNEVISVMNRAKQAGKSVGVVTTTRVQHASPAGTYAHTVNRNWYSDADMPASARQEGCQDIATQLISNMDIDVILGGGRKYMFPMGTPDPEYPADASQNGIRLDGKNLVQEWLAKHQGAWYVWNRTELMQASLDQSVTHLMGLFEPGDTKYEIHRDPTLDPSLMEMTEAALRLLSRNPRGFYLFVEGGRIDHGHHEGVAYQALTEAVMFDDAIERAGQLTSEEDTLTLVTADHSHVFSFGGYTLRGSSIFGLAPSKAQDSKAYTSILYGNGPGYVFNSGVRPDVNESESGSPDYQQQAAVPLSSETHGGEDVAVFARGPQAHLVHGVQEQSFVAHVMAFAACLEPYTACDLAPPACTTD

TNAP [4] = molecular target: T1, TNAP; type: biochemical; details: for MOI vs CDP*: mode of inhibition with respect to CDP-star (UC uncompetitive, C competitive); for MOI vs DEA: mode of inhibition with respect to DEA (C competitive, NC non-competitive)
[5] = read-out: IC50 SAR-Lumi, dry powder compounds, 100 mM DEA
[6] = read-out: SDCCG panel IC50 TNAP

PLAP, sequence (P05187 23-506 limits assumed): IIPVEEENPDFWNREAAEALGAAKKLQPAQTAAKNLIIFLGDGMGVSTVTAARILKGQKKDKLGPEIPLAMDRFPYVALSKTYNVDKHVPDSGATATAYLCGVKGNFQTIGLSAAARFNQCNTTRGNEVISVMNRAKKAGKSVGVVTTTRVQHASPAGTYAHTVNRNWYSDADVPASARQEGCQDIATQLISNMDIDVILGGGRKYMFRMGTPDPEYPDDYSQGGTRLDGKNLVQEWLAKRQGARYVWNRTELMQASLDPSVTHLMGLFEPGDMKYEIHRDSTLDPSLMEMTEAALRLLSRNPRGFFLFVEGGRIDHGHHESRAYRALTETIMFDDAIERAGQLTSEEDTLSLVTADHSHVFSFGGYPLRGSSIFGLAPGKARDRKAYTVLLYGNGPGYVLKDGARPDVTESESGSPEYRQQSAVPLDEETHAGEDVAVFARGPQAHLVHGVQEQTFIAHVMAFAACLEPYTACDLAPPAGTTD

Q: Which “Activity in the colorimetric assay” value (TNAP [1]) does the source give for `COc1ccc(OC)c(S(=O)(=O)Nc2ccc(O)c(Sc3ncn[nH]3)c2)c1` [MLS-0043574] here?
A: inactive

Q: With `COc1ccc(OC)c(S(=O)(=O)Nc2cnc3ccccc3c2)c1` [MLS-0038949] as the compound, how does the pIC50 (PLAP) read?
A: < 4.00

Q: For `NC(N)=NCCCC[C@H](N)C(=O)O` [L-homoarginine], which “Mode of inhibition of TNAP by known inhibitors” value (TNAP [2]) is on record?
A: inhibited uncompetitively

Q: With `COc1ccc(C)cc1S(=O)(=O)Nc1cccnc1` [MLS-0010847] as the compound, how does the pIC50 (TNAP [3]; [5]) read?
A: 6.03

Q: What about the pIC50 (TNAP [3]; [6]) of the same compound?
A: 6.03

Q: And the pIC50 (PLAP)?
A: < 4.00

Q: And the pIC50 (IAP)?
A: < 4.00

Q: With `O=C1C2CC=CCC2C(=O)N1c1n[nH]c(Cc2ccccc2)n1` (stereo not shown) [MLS-0067142] as the compound, how does the pIC50 (TNAP [3]; [5]) read?
A: 6.73

Q: And the pIC50 (TNAP [3]; [6])?
A: 6.73

Q: And the pIC50 (PLAP)?
A: 5.50

Q: And the pIC50 (IAP)?
A: 6.27

Q: What about the “MOI vs CDP*” value (TNAP [4]) of the same compound?
A: competitive with CDP-star

Q: What about the “MOI vs DEA” value (TNAP [4]) of the same compound?
A: competitive mechanism

Q: Which results are given for `O=C(O)c1cc(-c2ccccc2Cl)n[nH]1` [MLS-0005718]?
A: pIC50 (TNAP [3]; [5]): 6.13; pIC50 (TNAP [3]; [6]): 6.13; pIC50 (PLAP): < 4.00; pIC50 (IAP): 4.36; MOI vs CDP* (TNAP [4]): competitive with CDP-star; MOI vs DEA (TNAP [4]): competitive mechanism

Q: Which “Mode of inhibition of TNAP by known inhibitors” value (TNAP [2]) does the source give for `c1ccc([C@H]2CN3CCSC3=N2)cc1` [levamisole] here?
A: inhibited uncompetitively

Q: With `O=c1cc(-c2cccc3ccccc23)[nH][nH]1` [MLS-0039961] as the compound, how does the pIC50 (TNAP [3]; [5]) read?
A: 5.34

Q: And the pIC50 (PLAP)?
A: < 4.00

Q: And the pIC50 (IAP)?
A: < 4.00

Q: And the “MOI vs CDP*” value (TNAP [4])?
A: competitive with CDP-star

Q: And the “MOI vs DEA” value (TNAP [4])?
A: non-competitive
